The text below walks through data of article PMC3546147 (Bioorganic & medicinal chemistry, 2012).

Assay [1] relates to KB. The conditions noted are these: prior hit; cited from earlier work.
The test system of the next assay is DU145. The conditions noted are these: read-out: GI50, DU145, prior hit; cited from earlier work.
The test system of another assay is A549. The following applies: read-out: GI50, A549, prior hit; cited from earlier work.
The subject of assay [2] is KB. As to the kind of experiment: Antiproliferative SRB assay, KB. It counts as cell-based, human. The conditions noted are these: positive control. An outline of the steps:
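Human nasopharyngeal epidermoid carcinoma KB cells, tested in a panel with A-549, P-gp-expressing KBVIN and DU145 lines. Cytotoxicity was read by the sulforhodamine B (SRB) method, with a reference compound run alongside. GI50 is the molar drug concentration causing 50% tumor cell growth inhibition.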

SMILES strings stand for the structures.

For `COc1ccc(Nc2nc(Cl)ccc2[N+](=O)[O-])cc1` [1a, 6-chloro-N-(4-methoxyphenyl)-3-nitropyridin-2-amine], the “GI50, KB” value in the assay with KB [1] is 7.19 µM. For the same molecule, the GI50 in the assay on DU145 is 3.83 µM; in the assay with A549, 13.5 µM.

On to `CC(=O)O[C@H]1C(=O)[C@@]2(C)[C@H]([C@H](OC(=O)c3ccccc3)[C@]3(O)C[C@H](OC(=O)[C@H](O)[C@@H](NC(=O)c4ccccc4)c4ccccc4)C(C)=C1C3(C)C)[C@]1(OC(C)=O)CO[C@@H]1C[C@@H]2O` [Paclitaxel], for which the “GI50 ± SD, KB” value is 0.00777 ± 0.00084 µM in the assay with KB [2] and 0.008 µM in the assay on KB [2] (listed as paclitaxel).
